According to ChEMBL document CHEMBL1671644, “Inhibition of human immunodeficiency virus type 1 infection by the candidate microbicide dapivirine, a nonnucleoside reverse transcriptase inhibitor” (Antimicrob Agents Chemother, 2009):

Assays:
[1] = tested on: Human immunodeficiency virus 1; test: Antiviral activity against HIV-1 subtype F V029522 infected in human MT4 cells assessed as inhibition of viral replication relative to HIV-1 3B; assay type: functional
In short: (§1)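 MT-4 cells (3 x 10^4/well) infected with site-directed mutants or recombinant clinical isolates (200 TCID50/well) with drug, cultured 3 to 5 days. Viability read by MTT colorimetric antivirogram assay. IC50 by nonlinear regression; fold change = IC50 for the test isolate / IC50 for wild-type HIV-1 IIIB tested in parallel (mean or median).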

[2] = tested on: Human immunodeficiency virus 1; test: Antiviral activity against HIV-1 subtype D V022832 infected in human MT4 cells assessed as inhibition of viral replication relative to HIV-1 3B; assay type: functional; in short: as §1
[3] = Selectivity index, ratio of CC50 for human monocyte derived macrophages to IC50 for HIV-1 Bal; assay type: functional
In short: (§2)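 Selectivity index is CC50/IC50, using values determined in the same time period. CC50 was measured by MTT for TZM-bl and PM-1 cells and by trypan blue exclusion after 14 days for macrophages. Both were fitted by nonlinear regression.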

[4] = tested on: Human immunodeficiency virus 1; test: Antiviral activity against HIV-1 subtype H V029523 harboring NNRTI K101Q and V179I mutant infected in human MT4 cells assessed as inhibition of viral replication relative to HIV-1 3B; assay type: functional; in short: as §1
[5] = tested on: Human immunodeficiency virus 1; test: Antiviral activity against HIV-1 Bal infected in 24 hrs 100 to 1000 nM compound pretreated human ectocervical explant tissue assessed as prolonged inhibition of viral infection post compound removal measured after 6 days post compound removal; assay type: functional
In short: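 Ectocervical explants were exposed to drug (0.01–10 µM) for 2 or 24 h at 37°C and washed. They received HIV-1BaL (2 h) on day 0, 2, 4 or 6 after drug removal, with no drug present. Read-outs at 10 days post-exposure: explant p24 ELISA, tissue proviral DNA by qPCR, and p24 in migratory cell–PM-1 cocultures. Three donors (2 h) or two donors (24 h), triplicate.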

[6] = tested on: Human immunodeficiency virus 1; test: Antiviral activity against HIV-1 Bal infected in human monocyte derived macrophages after 14 days by p24 assay; settings: Human immunodeficiency virus 1, Bal, 336 h
[7] = tested on: Human immunodeficiency virus 1; test: Antiviral activity against HIV-1 RF infected in human PM1 cells after 7 days by RT assay; assay type: functional, organism-based; settings: Human immunodeficiency virus 1, RF, PM1, 168 h
In short: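 PM-1 cells (4 x 10^4/well) were infected with HIV-1BaL or HIV-1RF (200 TCID50/ml) and cultured 7 days with drug. Replication was measured as reverse transcriptase in supernatant versus untreated wells. IC50 was obtained by nonlinear regression.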

[8] = Selectivity index, ratio of CC50 for human MT-4 cells to IC50 for HIV-1 3B; assay type: functional, MT4
[9] = tested on: Human immunodeficiency virus 1; test: Antiviral activity against HIV-1 Bal infected in human TZM-bl cells after 24 hrs by luciferase reporter gene assay in presence of 12.5% whole semen; assay type: functional, organism-based; settings: Human immunodeficiency virus 1, Bal
In short: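 HIV-1 BaL (200 TCID50/ml) pretreated with whole semen (12.5% final), then added to overnight-cultured TZM-bl cells (5 x 10^4/well) pretreated 1 h with drug. After 24 h, cells lysed and luciferase read. IC50 versus drug-free control by nonlinear regression; effect of semen tested by ANOVA with Bonferroni and t tests.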

[10] = tested on: Human immunodeficiency virus 1; test: Antiviral activity against HIV-1 subtype CRF01_AE V029525 infected in human MT4 cells assessed as inhibition of viral replication relative to HIV-1 3B; assay type: functional
In short: (§3)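 Recombinant clinical HIV-1 isolates (200 TCID50/well) were tested in MT-4 cells (3 x 10^4/well) over 3–5 days, with an MTT viability read-out. IC50 was fitted by nonlinear regression. Fold change is the isolate IC50 divided by the HIV-1IIIB IC50, tested in parallel.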

[11] = tested on: Human immunodeficiency virus 1; test: Antiviral activity against HIV-1 Bal infected in human TZM-bl cells after 24 hrs by luciferase reporter assay; settings: Human immunodeficiency virus 1, Bal
[12] = tested on: Human immunodeficiency virus 1; test: Antiviral activity against HIV-1 SM012 harboring NNTRI 108I mutant infected in human MT4 cells assessed as inhibition of viral replication relative to HIV-1 3B; assay type: functional; in short: as §1
[13] = tested on: Human immunodeficiency virus 1; test: Antiviral activity against HIV-1 Bal infected in human PM1 cells assessed as inhibition of transmission of virus to premissive T cells; assay type: functional, organism-based; settings: Human immunodeficiency virus 1, Bal
In short: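 Explants were pretreated with drug for 1 h, then exposed to HIV-1BaL for 2 h with drug present and washed. Cells that migrated out overnight were washed and cocultured with PM-1 cells (4 x 10^4/well) for about 10 days. Transfer was read as p24 by ELISA in coculture supernatant (detection limit 300 pg/ml). Two donors, triplicate.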

[14] = tested on: Human immunodeficiency virus 1; test: Antiviral activity against HIV-1 subtype D V022819 infected in human MT4 cells assessed as inhibition of viral replication relative to HIV-1 3B; assay type: functional; in short: as §1
[15] = tested on: Human immunodeficiency virus 1; test: Antiviral activity against HIV-1 subtype C V022831 infected in human MT4 cells assessed as inhibition of viral replication relative to HIV-1 3B; assay type: functional; in short: as §1
[16] = tested on: Human immunodeficiency virus 1; test: Antiviral activity against HIV-1 SM051 harboring NNTRI 100I and 103N mutant infected in human MT4 cells assessed as inhibition of viral replication relative to HIV-1 3B; assay type: functional; in short: as §1
[17] = Selectivity index, ratio of CC50 for human PM1 cells to IC50 for HIV-1 Bal; assay type: functional; in short: as §2
[18] = tested on: Human immunodeficiency virus 1; test: Antiviral activity against HIV-1 subtype B V022815 infected in human MT4 cells assessed as inhibition of viral replication relative to HIV-1 3B; assay type: functional; in short: as §3
[19] = Selectivity index, ratio of CC50 for human TZM-bl cells to IC50 for HIV-1 3B; assay type: functional; in short: as §2
[20] = tested on: Human immunodeficiency virus 1; test: Antiviral activity against HIV-1 subtype CRF05_DF V022833 harboring NNRTI V179I mutant infected in human MT4 cells assessed as inhibition of viral replication relative to HIV-1 3B; assay type: functional; in short: as §1
[21] = tested on: Human immunodeficiency virus 1; test: Antiviral activity against HIV-1 SF162 infected in hu-SCID mouse assessed as protection from viral infection at 22.5 uM; assay type: functional; settings: Human immunodeficiency virus 1, SF162 ISOLATE
[22] = tested on: Human immunodeficiency virus 1; test: Antiviral activity against HIV-1 SM002 harboring NNTRI 181C mutant infected in human MT4 cells assessed as inhibition of viral replication relative to HIV-1 3B; assay type: functional; in short: as §1
[23] = tested on: Human immunodeficiency virus 1; test: Antiviral activity against HIV-1 SM034 harboring NNTRI 188L mutant infected in human MT4 cells assessed as inhibition of viral replication relative to HIV-1 3B; assay type: functional; in short: as §1
[24] = tested on: Human immunodeficiency virus 1; test: Antiviral activity against HIV-1 subtype C V022829 infected in human MT4 cells assessed as inhibition of viral replication relative to HIV-1 3B; assay type: functional; in short: as §1
[25] = tested on: Human immunodeficiency virus 1; test: Antiviral activity against HIV-1 subtype B V022807 infected in human MT4 cells assessed as inhibition of viral replication relative to HIV-1 3B; assay type: functional; in short: as §3
[26] = tested on: Human immunodeficiency virus 1; test: Antiviral activity against HIV-1 SM007 harboring NNTRI 103N mutant infected in human MT4 cells assessed as inhibition of viral replication relative to HIV-1 3B; assay type: functional; in short: as §1

Cc1cc(C)c(Nc2ccnc(Nc3ccc(C#N)cc3)n2)c(C)c1 [DAPIVIRINE]
Ratio IC50 [1]: 1.5 | Ratio IC50 [2]: 0.7 | Selectivity Index [3]: 8333 | Ratio IC50 [4]: 1.4 | inhibition (INH) [5]: 90% | IC50 [6]: 2.4 nM | IC50 [7]: 2.4 nM | Selectivity Index [8]: 2389 | IC50 [9]: 1.75 nM | IC90 [9]: 16.7 nM | Ratio IC50 [10]: 2.6 | IC50 [11]: 2.2 nM | Ratio IC50 [12]: 1 | IC50 [13]: 0.1 nM | Ratio IC50 [14]: 1.5 | Ratio IC50 [15]: 0.8 | Ratio IC50 [16]: 2389 | Selectivity Index [17]: 1833 | Ratio IC50 [18]: 2.2 | Selectivity Index [19]: 20400 | Ratio IC50 [20]: 1 | inhibition in vivo at 22.5 µM [21]: 78.6% | Ratio IC50 [22]: 8 | Ratio IC50 [23]: 47 | Ratio IC50 [24]: 1 | Ratio IC50 [25]: 1.1 | Ratio IC50 [26]: 5
